Reference: publication PMC4804314 (Pharmacology Research & Perspectives, 2016)

What was measured:
[1] = tested on: sandwich‐cultured human hepatocytes; experiment: Hepatobiliary disposition in sandwich-cultured human hepatocytes; assay type: in vitro ADME; conditions: 10 min
Procedure, shortened: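 Sandwich-cultured human hepatocytes from three donor liver preparations, cultured 6 days. [14C]-test compound was applied at 10 and 250 μmol/L, with [3H]-taurocholate as transporter-function control and LDH release as cytotoxicity check. Radioactivity was read by LSC. Accumulation is mean ± SD of triplicate wells. BEI, CLbiliary, intracellular concentration and Cic/Cec were derived.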

[2] = tested on: sandwich‐cultured mouse (NMRI) hepatocytes; experiment: Hepatobiliary disposition in sandwich-cultured mouse hepatocytes; assay type: in vitro ADME; conditions: 1 μmol/L, 10 min
[3] = donor 1, 1 μmol/L, mean ± SD of triplicate wells
[4] = donor 2, 1 μmol/L, mean ± SD of triplicate wells
[5] = donor 3, 1 μmol/L, mean ± SD of triplicate wells
[6] = mean ± standard error of 3 donors, 1 μmol/L

With `C[C@H](CCC(=O)NCCS(=O)(=O)O)[C@H]1CC[C@H]2[C@@H]3[C@H](O)C[C@@H]4C[C@H](O)CC[C@]4(C)[C@H]3C[C@H](O)[C@]12C` [TCA, taurocholate, reference compound] the BEI ([1]; donor 1, 1 μmol/L) was 44.6%, the CLbiliary ([1]; donor 1, 1 μmol/L) was 7.16 mL/min/kg and the Cellular accumulation [1, 3] was 30.7 ± 2.8 pmol/mg. It also gave a Total accumulation [1, 3] of 55.3 ± 5.7 pmol/mg, a BEI ([1]; donor 2, 1 μmol/L) of 74.2% and a CLbiliary ([1]; donor 2, 1 μmol/L) of 19.3 mL/min/kg. For the same compound, the Cellular accumulation [1, 4] was 23.2 ± 1.9 pmol/mg, the Total accumulation [1, 4] was 89.7 ± 3.6 pmol/mg and the BEI ([1]; donor 3, 1 μmol/L) was 66.5%. The CLbiliary ([1]; donor 3, 1 μmol/L) was 31.0 mL/min/kg, the Cellular accumulation [1, 5] was 53.9 ± 2.0 pmol/mg and the Total accumulation [1, 5] was 161 ± 12 pmol/mg. It also gave a BEI [1, 6] of 61.7 ± 8.9%, a CLbiliary [1, 6] of 19.2 ± 6.9 mL/min/kg and a Cellular accumulation [1, 6] of 35.9 ± 9.2 pmol/mg. It also gave a Total accumulation [1, 6] of 102 ± 31 pmol/mg, a BEI [2] of 30.5% and a CLbiliary [2] of 66.8 mL/min/kg. It also gave a Cellular accumulation ([2]; mean ± SD of triplicate wells) of 150 ± 28 pmol/mg and a Total accumulation ([2]; mean ± SD of triplicate wells) of 215 ± 23 pmol/mg.
